This is an account of results in PMC10866054 (Journal of Enzyme Inhibition and Medicinal Chemistry, 2024).

Bounds are passed on as bounds.

For one series, the system named is MDA-MB-231. The experiment in a line: MTT cytotoxicity, MDA-MB-231. The class given is cell-based. As to conditions: Homo sapiens, MDA-MB-231, read-out: Cytotoxic activity IC50, MDA-MB-231.
For a further series, the system named is PC-3. The experiment in a line: MTT cytotoxicity, PC-3. It is filed as cell-based, human. As to conditions: for IC50: read-out: Cytotoxic activity IC50, PC-3, MTT, mean ± SD of three experiments; for fold superior to IC50 of the erlotinib, PC-3: PC-3 cell line, vs erlotinib.
A further series concerns the target PI3Kβ (p110β/p85α) (Homo sapiens, UniProt P42338). The experiment in a line: PI3Kβ Assay Kit. It is filed as biochemical.
Another series concerns HCT-116. The experiment in a line: MTT cytotoxicity, HCT-116. It is filed as cell-based. As to conditions: Homo sapiens, HCT-116, read-out: Cytotoxic activity IC50, HCT-116.
Another series has as its system HEPG-2. The experiment in a line: MTT cytotoxicity, HEPG-2. It is filed as cell-based, human. As to conditions: for IC50: Homo sapiens, HepG2, read-out: Cytotoxic activity IC50, HEPG-2.
Series [1] is described as follows: MTT cytotoxicity, normal prostate epithelial cells. It is filed as cell-based. The note with it: human, HPrEC normal primary prostate epithelial cells.
Another series addresses EGFR (Homo sapiens, UniProt P00533). The experiment in a line: EGFR Kinase Assay Kit. The class given is biochemical.
In a further series the target is PI3Kα (Homo sapiens, UniProt P42336). The experiment in a line: PI3K isoform ELISA kit, PI3Kα. The class given is biochemical. The note with it: mean ± SD of three experiments.
A further series addresses PI3Kγ (Homo sapiens, UniProt P48736). Kind of series: PI3K isoform ELISA kit, PI3Kγ. It is filed as biochemical.
A further series addresses PI3Kδ (Homo sapiens, UniProt O00329). Kind of series: PI3K isoform ELISA kit, PI3Kδ. It is filed as biochemical. A general note: In an ELISA, binding on a coated surface is turned into a signal by an enzyme label.
A further series deals with AKT. Kind of series: RT-qPCR gene expression of AKT in PC-3 cells. The class given is cell-based, human. As to conditions: PC-3 cells treated at IC50 3.56 µM, compared to untreated cells. The gist of the method: (§1)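 Control and treated cells (1×10^5) were trypsinised, spun at 5000 rpm and washed in PBS. Total RNA was isolated and cDNA synthesised. Gene-specific mRNA was measured by qPCR with IDT-designed primers, with a GAPDH primer pair included. Expression was given relative to untreated control cells.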

Another series deals with m-TOR. Kind of series: RT-qPCR gene expression of m-TOR in PC-3 cells. It is filed as cell-based, human. The note with it: PC-3 cells treated at IC50 3.56 µM, compared to untreated cells. The method, boiled down:
as §1

In the next series the test system is P53. The experiment in a line: RT-qPCR gene expression of P53 in PC-3 cells. As to conditions: PC-3 cells treated at IC50, vs untreated PC-3. It is filed as cell-based, human. The gist of the method: as §1
Background: Real-time PCR tracks product formation cycle by cycle.

The next series has as its system BAX. Kind of series: RT-qPCR gene expression of BAX in PC-3 cells. The class given is cell-based, human. The note with it: PC-3 cells treated at IC50, vs untreated PC-3. The gist of the method: as §1
A further series deals with BCl-2. Kind of series: RT-qPCR gene expression of BCl-2 in PC-3 cells. As to conditions: PC-3 cells treated at IC50, vs untreated PC-3. It is filed as cell-based, human. The method, boiled down:
as §1

In the next series the test system is caspase 3. Kind of series: RT-qPCR gene expression of caspase 3 in PC-3 cells. The class given is cell-based, human. As to conditions: PC-3 cells treated at IC50, vs untreated PC-3. The gist of the method:
as §1

In a further series the test system is caspase 8. Kind of series: RT-qPCR gene expression of caspase 8 in PC-3 cells. It is filed as cell-based, human. The note with it: PC-3 cells treated at IC50, vs untreated PC-3. The method, boiled down: as §1
Series [2] relates to PC-3 cells. Kind of series: Cell cycle analysis. As to conditions: compound at IC50, 24 h. It is filed as cell-based, human.
For series [3], the system named is PC-3 cells. The experiment in a line: Annexin V/propidium iodide staining for apoptosis. The class given is cell-based, human.

PI3Kβ (p110β/p85α), sequence (P42338 whole entry): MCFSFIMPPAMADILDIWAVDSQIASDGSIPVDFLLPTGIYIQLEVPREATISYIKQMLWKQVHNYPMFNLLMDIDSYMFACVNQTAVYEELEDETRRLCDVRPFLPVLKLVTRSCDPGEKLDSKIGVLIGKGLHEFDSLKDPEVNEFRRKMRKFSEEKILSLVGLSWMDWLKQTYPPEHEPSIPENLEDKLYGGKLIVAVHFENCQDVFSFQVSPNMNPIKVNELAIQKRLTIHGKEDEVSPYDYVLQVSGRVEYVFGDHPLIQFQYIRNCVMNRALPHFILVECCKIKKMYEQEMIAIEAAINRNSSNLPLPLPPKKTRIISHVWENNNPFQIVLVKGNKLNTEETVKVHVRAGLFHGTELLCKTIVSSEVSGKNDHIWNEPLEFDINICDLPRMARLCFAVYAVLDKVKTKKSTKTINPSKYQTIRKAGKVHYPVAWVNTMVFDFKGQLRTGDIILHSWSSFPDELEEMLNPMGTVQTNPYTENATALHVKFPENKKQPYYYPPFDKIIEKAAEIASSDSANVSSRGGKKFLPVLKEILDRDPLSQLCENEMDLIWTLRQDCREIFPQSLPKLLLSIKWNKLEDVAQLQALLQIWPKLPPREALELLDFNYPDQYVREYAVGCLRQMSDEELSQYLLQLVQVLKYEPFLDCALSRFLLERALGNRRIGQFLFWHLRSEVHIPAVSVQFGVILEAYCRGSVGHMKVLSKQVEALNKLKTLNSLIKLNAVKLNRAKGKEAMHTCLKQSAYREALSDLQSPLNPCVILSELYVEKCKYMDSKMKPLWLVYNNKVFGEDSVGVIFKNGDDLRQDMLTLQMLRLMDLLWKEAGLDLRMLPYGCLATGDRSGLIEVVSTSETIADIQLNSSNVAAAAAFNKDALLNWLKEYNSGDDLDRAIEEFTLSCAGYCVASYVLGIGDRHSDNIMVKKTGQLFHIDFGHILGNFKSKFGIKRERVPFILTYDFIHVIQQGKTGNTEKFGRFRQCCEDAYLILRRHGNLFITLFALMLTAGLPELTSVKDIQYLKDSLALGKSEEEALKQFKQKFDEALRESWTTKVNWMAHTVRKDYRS
PI3Kβ (p110β/p85α), sequence (P27986 whole entry partner): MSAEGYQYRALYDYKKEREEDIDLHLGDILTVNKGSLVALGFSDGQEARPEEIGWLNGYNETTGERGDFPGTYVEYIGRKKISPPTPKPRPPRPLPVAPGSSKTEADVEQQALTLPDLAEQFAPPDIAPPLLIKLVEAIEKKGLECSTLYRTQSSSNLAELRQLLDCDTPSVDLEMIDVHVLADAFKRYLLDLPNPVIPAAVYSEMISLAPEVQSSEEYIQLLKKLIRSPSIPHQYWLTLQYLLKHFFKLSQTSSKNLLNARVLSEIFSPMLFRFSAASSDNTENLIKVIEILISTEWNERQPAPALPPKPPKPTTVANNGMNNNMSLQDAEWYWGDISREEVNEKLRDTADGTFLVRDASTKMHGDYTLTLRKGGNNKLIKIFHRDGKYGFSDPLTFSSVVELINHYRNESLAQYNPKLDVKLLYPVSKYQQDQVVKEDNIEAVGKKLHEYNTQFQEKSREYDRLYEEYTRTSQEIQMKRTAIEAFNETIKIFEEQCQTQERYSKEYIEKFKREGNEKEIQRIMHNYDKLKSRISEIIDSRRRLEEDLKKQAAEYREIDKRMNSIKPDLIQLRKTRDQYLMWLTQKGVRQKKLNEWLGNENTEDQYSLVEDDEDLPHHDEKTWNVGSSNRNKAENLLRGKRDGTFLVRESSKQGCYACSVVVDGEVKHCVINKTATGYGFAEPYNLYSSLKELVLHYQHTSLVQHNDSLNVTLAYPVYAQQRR
PI3Kδ, sequence (O00329 whole entry, canonical isoform): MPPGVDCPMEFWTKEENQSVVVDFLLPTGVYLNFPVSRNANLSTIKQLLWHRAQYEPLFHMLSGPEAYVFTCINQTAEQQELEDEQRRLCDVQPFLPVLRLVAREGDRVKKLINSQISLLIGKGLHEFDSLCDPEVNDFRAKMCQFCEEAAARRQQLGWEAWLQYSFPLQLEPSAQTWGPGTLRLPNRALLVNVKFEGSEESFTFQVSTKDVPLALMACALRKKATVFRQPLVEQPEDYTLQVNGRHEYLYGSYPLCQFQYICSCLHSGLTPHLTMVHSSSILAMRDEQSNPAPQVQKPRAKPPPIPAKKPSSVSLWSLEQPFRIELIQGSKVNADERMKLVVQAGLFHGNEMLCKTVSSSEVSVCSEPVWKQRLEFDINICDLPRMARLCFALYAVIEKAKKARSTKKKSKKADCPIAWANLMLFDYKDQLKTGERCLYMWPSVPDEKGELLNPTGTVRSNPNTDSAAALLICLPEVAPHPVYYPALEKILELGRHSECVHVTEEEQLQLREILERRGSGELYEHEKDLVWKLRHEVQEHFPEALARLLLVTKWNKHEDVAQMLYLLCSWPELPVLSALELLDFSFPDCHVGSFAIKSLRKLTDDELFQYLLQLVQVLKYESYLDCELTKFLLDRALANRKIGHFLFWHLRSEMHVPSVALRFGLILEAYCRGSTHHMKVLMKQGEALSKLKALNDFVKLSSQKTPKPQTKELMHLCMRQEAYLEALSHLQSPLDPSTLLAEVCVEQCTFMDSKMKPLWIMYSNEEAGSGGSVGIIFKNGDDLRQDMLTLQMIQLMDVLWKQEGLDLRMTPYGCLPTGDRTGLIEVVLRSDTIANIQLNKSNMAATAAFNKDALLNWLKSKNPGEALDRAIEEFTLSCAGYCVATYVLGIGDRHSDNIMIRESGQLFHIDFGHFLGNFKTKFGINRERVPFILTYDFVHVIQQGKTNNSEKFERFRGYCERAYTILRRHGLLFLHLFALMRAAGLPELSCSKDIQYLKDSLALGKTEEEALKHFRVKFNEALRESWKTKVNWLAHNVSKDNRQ
PI3Kδ, sequence (P27986 whole entry partner, canonical isoform): as the sequence (P27986 whole entry partner) above
PI3Kγ, sequence (P48736 whole entry, canonical isoform): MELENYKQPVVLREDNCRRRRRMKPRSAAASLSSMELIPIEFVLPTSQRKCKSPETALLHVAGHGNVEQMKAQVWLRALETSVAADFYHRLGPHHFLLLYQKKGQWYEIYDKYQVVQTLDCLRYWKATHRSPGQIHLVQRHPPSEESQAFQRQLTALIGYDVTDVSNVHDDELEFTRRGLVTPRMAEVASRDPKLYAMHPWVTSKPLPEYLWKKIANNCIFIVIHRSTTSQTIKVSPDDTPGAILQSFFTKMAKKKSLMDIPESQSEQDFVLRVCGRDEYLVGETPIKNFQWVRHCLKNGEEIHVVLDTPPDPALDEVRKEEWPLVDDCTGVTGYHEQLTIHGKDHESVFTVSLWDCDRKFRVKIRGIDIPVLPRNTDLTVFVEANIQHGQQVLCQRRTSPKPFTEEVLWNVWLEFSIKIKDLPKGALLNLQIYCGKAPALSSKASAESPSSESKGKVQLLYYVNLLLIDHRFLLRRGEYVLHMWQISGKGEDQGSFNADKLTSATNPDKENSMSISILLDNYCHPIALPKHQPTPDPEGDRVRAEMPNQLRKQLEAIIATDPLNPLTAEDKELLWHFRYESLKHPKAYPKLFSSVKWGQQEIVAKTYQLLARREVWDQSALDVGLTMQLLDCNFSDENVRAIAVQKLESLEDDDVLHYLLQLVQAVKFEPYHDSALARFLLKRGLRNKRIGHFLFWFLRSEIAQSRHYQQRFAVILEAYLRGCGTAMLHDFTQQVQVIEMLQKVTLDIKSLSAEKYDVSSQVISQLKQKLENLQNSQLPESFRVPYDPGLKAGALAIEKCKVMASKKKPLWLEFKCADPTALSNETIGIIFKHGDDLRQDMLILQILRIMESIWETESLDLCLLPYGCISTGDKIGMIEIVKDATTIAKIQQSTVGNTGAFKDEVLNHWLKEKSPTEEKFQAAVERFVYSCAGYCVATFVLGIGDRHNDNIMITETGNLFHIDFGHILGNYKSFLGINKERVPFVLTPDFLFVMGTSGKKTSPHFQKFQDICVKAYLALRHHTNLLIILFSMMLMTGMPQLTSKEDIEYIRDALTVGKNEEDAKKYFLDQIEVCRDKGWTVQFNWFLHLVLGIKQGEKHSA
PI3Kα, sequence (P42336 whole entry, canonical isoform): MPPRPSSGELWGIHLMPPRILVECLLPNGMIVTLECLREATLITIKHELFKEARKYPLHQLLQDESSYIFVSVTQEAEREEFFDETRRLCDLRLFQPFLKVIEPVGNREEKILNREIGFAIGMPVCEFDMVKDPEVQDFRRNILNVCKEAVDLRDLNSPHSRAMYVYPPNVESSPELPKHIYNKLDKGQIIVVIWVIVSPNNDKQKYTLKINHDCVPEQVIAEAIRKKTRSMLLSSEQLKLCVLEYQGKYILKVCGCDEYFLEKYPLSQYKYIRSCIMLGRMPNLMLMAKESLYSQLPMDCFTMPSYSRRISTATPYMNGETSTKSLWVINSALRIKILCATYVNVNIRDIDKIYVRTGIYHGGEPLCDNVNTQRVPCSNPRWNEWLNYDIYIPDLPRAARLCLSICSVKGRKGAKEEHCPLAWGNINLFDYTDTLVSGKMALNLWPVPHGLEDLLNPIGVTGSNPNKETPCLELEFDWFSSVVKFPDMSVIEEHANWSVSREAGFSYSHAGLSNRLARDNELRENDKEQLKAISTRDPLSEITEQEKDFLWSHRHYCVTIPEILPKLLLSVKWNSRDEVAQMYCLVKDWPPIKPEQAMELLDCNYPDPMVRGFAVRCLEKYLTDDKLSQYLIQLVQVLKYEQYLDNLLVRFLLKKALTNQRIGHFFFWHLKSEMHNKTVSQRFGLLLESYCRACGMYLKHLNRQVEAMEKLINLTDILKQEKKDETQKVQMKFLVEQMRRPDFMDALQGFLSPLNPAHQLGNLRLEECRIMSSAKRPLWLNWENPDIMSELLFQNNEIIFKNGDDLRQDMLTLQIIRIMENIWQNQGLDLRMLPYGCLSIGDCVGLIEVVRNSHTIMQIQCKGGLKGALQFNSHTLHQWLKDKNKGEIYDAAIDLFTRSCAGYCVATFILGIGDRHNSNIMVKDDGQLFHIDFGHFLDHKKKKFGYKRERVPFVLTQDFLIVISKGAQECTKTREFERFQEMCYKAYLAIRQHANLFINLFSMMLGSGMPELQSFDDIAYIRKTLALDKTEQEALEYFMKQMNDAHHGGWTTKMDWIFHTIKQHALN
PI3Kα, sequence (P27986 whole entry partner, canonical isoform): as the sequence (P27986 whole entry partner) above

Regarding `CCNC(=S)NNC(=O)COc1ccc2c(C)c(CC)c(=O)oc2c1C` [Compound 6a, N-Ethyl-2-(2-((3-ethyl-4,8-dimethyl-2-oxo-2H-chromen-7-yl)oxy)acetyl)hydrazine-1-carbothioamide], the IC50 in the series on MDA-MB-231 is greater than 50 µM.
As for `Cc1c(Cc2ccccc2)c(=O)oc2c(C)c(OCC(=O)NN=Cc3ccccc3)ccc12` [Compound 4c, 2-((3-Benzyl-4,8-dimethyl-2-oxo-2H-chromen-7-yl)oxy)-N'-benzylideneacetohydrazide], the IC50 in the series on MDA-MB-231 turned out to be 8.5 ± 0.85 µM.
Still for that read-out and setting: next, `CCc1c(C)c2ccc(OCc3nnc(S)n3N)c(C)c2oc1=O` [Compound 7, 7-((4-amino-5-mercapto-4H-1,2,4-triazol-3-yl)methoxy)-3-ethyl-4,8-dimethyl-2H-chromen-2-one]: greater than 50 µM.
For `Cc1c(Cc2ccccc2)c(=O)oc2c(C)c(OCC(=O)NN=Cc3ccc([N+](=O)[O-])cc3)ccc12` [Compound 4e, 2-((3-Benzyl-4,8-dimethyl-2-oxo-2H-chromen-7-yl)oxy)-N'-(4-nitrobenzylidene)acetohydrazide], the IC50 came out at 24.3 ± 2.28 µM with MDA-MB-231, 23.1 ± 1.2 µM with PC-3 and 0.992 µM against PI3Kβ (p110β/p85α).
Take `CCc1c(C)c2ccc(OCC(=O)NN=Cc3ccc([N+](=O)[O-])cc3)cc2oc1=O` [Compound 4a, 2-((3-Ethyl-4-methyl-2-oxo-2H-chromen-7-yl)oxy)-N'-(4-nitrobenzylidene) acetohydrazide]: the values for the IC50 with MDA-MB-231 and on PI3Kβ (p110β/p85α) were 23.6 ± 0.36 µM and 0.792 µM, respectively. In addition, the “fold superior to IC50 of the erlotinib, PC-3” value (from here on “fold superior to IC50”) with PC-3 turned out to be 1.2 fold.
As for `CCOc1ccc2c(C)c(CC)c(=O)oc2c1C` [Compound 9a, 7-Ethoxy-3-ethyl-4,8-dimethyl-2H-chromen-2-one], the IC50 with MDA-MB-231 was greater than 50 µM.
Same read-out and setting: as for `C=CCOc1ccc2c(C)c(CC)c(=O)oc2c1C` [Compound 9d, 7-(Allyloxy)-3-ethyl-4,8-dimethyl-2H-chromen-2-one], the figure is greater than 50 µM; as for `CCCOc1ccc2c(C)c(CC)c(=O)oc2c1C` [Compound 9b, 3-Ethyl-4,8-dimethyl-7-propoxy-2H-chromen-2-one], greater than 50 µM.
As to `CC(=NNC(=O)COc1ccc2c(C)c(Cc3ccccc3)c(=O)oc2c1C)c1ccc(Br)cc1` [Compound 5, 2-((3-benzyl-4,8-dimethyl-2-oxo-2H-chromen-7-yl)oxy)-N'-(1-(4-bromophenyl)ethylidene)acetohydrazide], the IC50 in the series with MDA-MB-231 amounted to 46.3 ± 2.7 µM; with HCT-116 it was 19.8 ± 0.55 µM; in the series on HEPG-2, 14.2 ± 1.2 µM; in series [1], 95.5 ± 1.3 µM; at EGFR it was 0.181 µM; against PI3Kβ (p110β/p85α) it was 0.261 µM. In addition, the results for the IC50 against PI3Kα, on PI3Kγ and on PI3Kδ were 2.89 ± 0.33 µM, 5.04 ± 0.21 µM and 5.49 ± 0.29 µM, respectively. Also, the “fold superior to IC50” value in the series on PC-3 is 3.45 fold. In addition, the “cytotoxic activity times higher than erlotinib, HEPG-2” value in the series with HEPG-2 (HEPG-2 cell line, vs erlotinib) is on record as 1.5 times. For the same molecule, the “PI3Kβ inhibitory activity relative to LY294002” value on PI3Kβ (p110β/p85α) (vs LY294002 as reference PI3Kβ inhibitor) is “twofold”. For the same molecule, the “downregulation of AKT gene expression” value in the series with AKT was 2.5 fold. Moreover, in the series on m-TOR, the “downregulation of m-TOR gene expression” value turned out to be 2.6 fold. In the series on P53, the “induced expression of P53 gene” value turned out to be 3.83 fold. Also, in the series on BAX, the “expression of BAX gene” value came out at 5.6 fold. For the same molecule, the “downregulation of BCl-2 gene” value with BCl-2 is on record as 0.30 fold. Further, in the series on caspase 3, the “upregulation of caspase 3 gene” value came to 5.40 fold. For the same molecule, the “upregulation of caspase 8 gene” value in the series on caspase 8 came out at 2.96 fold. The “percentage of cells in G1 phase” value with PC-3 cells [2] is 52.09%. For the same molecule, the “percentage of cells in G2/M phase” value in the series on PC-3 cells [2] came out at 5.8%. The “percentage of cells in S phase” value in the series on PC-3 cells [2] is listed as 42.11%. The “proportion of early apoptotic cells” value in the series with PC-3 cells [3] (compound at IC50, lower right quadrant) is given as 22.62%. Also, the “proportion of late apoptotic cells” value in the series on PC-3 cells [3] (compound at IC50, upper right quadrant) came to 13.33%.
Turning to “7-((amino-5-(isopropylthio)-4H-1,2,4-triazol-3-yl)methoxy)-3-ethyl-4,8-dimethyl-2H-chromen-2-one [Compound 8]”, the IC50 in the series on PC-3 was greater than 50 µM.
On PI3Kδ, `O=c1cc(N2CCOCC2)oc2c(-c3ccccc3)cccc12` [LY294002, reference compound] came in with an IC50 of 7.42 ± 0.36 µM.
Take `Cc1c(Cc2ccccc2)c(=O)oc2c(C)c(OCC(=O)NN=Cc3ccco3)ccc12` [Compound 4b, 2-((3-Benzyl-4,8-dimethyl-2-oxo-2H-chromen-7-yl)oxy)-N'-(furan-2-ylmethylene)acetohydrazide]: in the series on MDA-MB-231, the IC50 amounted to 11.8 ± 0.98 µM. Further, the “fold superior to IC50” value in the series with PC-3 was found to be 1.36 fold.
As for `C=CCNC(=S)NNC(=O)COc1ccc2c(C)c(CC)c(=O)oc2c1C` [Compound 6b, N-Allyl-2-(2-((3-ethyl-4,8-dimethyl-2-oxo-2H-chromen-7-yl)oxy)acetyl)hydrazine-1-carbothioamide], the concentration for half-maximal inhibition (IC50) in the series with MDA-MB-231 is greater than 50 µM.
Consider `CCc1c(C)c2ccc(OCC=Cc3ccccc3)c(C)c2oc1=O` [Compound 9e, 7-(Cinnamyloxy)-3-ethyl-4,8-dimethyl-2H-chromen-2-one], for which, in the series on MDA-MB-231, the IC50 was greater than 50 µM.
On to `CCc1c(C)c2ccc(OCC(=O)NNC(=S)Nc3ccccc3)c(C)c2oc1=O` [Compound 6c, 2-(2-((3-Ethyl-4,8-dimethyl-2-oxo-2H-chromen-7-yl)oxy)acetyl)-N-phenylhydrazine-1-carbothioamide], for which, in the series on MDA-MB-231, the IC50 is greater than 50 µM.
As for `C#Cc1cccc(Nc2ncnc3cc(OCCOC)c(OCCOC)cc23)c1` [Erlotinib, erlotinib, reference compound], the IC50 in the series on MDA-MB-231 came out at 11.1 ± 1.11 µM; with HCT-116, 17.8 ± 1.15 µM; in the series with HEPG-2, 22.1 ± 0.46 µM; in series [1] it was 63.5 ± 5.56 µM.
As for `Cc1c(Cc2ccccc2)c(=O)oc2c(C)c(OCC(=O)NN=Cc3ccc(Cl)cc3)ccc12` [Compound 4d, 2-((3-Benzyl-4,8-dimethyl-2-oxo-2H-chromen-7-yl)oxy)-N'-(4-chlorobenzylidene)acetohydrazide], in the series on MDA-MB-231, the IC50 was greater than 50 µM.

As usually defined, the IC50 is the midpoint of a concentration-inhibition curve.
